These results are taken from ChEMBL document CHEMBL1144868, “Modulation of P-glycoprotein-mediated multidrug resistance by flavonoid derivatives and analogues” (2003).

What all share (assay type): functional, Homo sapiens
In assay [1] the test system is K562. In words: Rhodamine-123 accumulation in K562 cells with or without expression of PGP protein at a concentration of 1 uM. A digest of the protocol: (§1)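 K562R (adriamycin-resistant, Pgp-expressing) cells, kept under continuous 10^-6 M adriamycin, were washed twice and suspended at 10⁶ cells/mL in RPMI. Modulator was added for 15 min at 37 °C, then rhodamine-123 at 0.05 µg/mL final for 1 h at 37 °C. Fluorescence at […] was read by flow cytometry in arbitrary units, as the mean of at least 3 independent experiments.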

The subject of assay [2] is K562. In words: Rhodamine-123 accumulation in K562 cells with or without expression of PGP protein at a concentration of 0.1 uM. In short, it runs like this: as §1
In assay [3] the test system is K562. In words: Rhodamine-123 accumulation in K562 cells with or without expression of PGP protein at a concentration of 0.01 uM. A digest of the protocol:
as §1

For assay [4], the system named is K562. In words: Rhodamine-123 accumulation in K562 cells with or without expression of PGP protein at a concentration of 1 nM. A digest of the protocol: as §1

Turning to `O=C(c1cc(=O)c2c(O)cccc2o1)N1CCN(Cc2ccccc2)CC1`, the Rhodamine-123 accumulation in the assay on K562 [1] amounted to 136 arbitrary units; in the assay with K562 [2], 95 arbitrary units; in the assay with K562 [3], 72 arbitrary units; with K562 [4], 45 arbitrary units.

As for `C/C=C/C[C@@H](C)[C@@H](O)[C@H]1C(=O)N[C@@H](CC)C(=O)N(C)CC(=O)N(C)[C@@H](CC(C)C)C(=O)N[C@@H](C(C)C)C(=O)N(C)[C@@H](CC(C)C)C(=O)N[C@@H](C)C(=O)N[C@H](C)C(=O)N(C)[C@@H](CC(C)C)C(=O)N(C)[C@@H](CC(C)C)C(=O)N(C)[C@@H](C(C)C)C(=O)N1C` [CYCLOSPORINE], the Rhodamine-123 accumulation with K562 [1] was found to be 102 arbitrary units; with K562 [2], 87 arbitrary units; in the assay with K562 [3] it was 80 arbitrary units; in the assay with K562 [4], 72 arbitrary units.

For the molecule `COc1cc(OC)c2c(O)c(-c3ccccc3)cnc2c1`, the Rhodamine-123 accumulation in the assay on K562 [1] was determined as 82 arbitrary units; in the assay with K562 [2], 55 arbitrary units; in the assay on K562 [3], 43 arbitrary units; in the assay with K562 [4], 36 arbitrary units.

Consider `O=C(c1cc(=O)c2c(O)cccc2o1)N1CCOCC1`, for which the Rhodamine-123 accumulation in the assay with K562 [1] was 42 arbitrary units; in the assay with K562 [2], 44 arbitrary units; with K562 [3], 41 arbitrary units; with K562 [4], 39 arbitrary units.

In the case of `O=C(c1ccccc1)N1CCN(C(=O)c2cc(=O)c3c(O)cccc3o2)CC1`, the Rhodamine-123 accumulation in the assay on K562 [1] was 42 arbitrary units; in the assay on K562 [2], 47 arbitrary units; in the assay with K562 [3], 45 arbitrary units; in the assay on K562 [4], 38 arbitrary units.

`COc1cc(OC)c2c(c1)O/C(=C\c1ccccc1)C2=O`: the Rhodamine-123 accumulation with K562 [1] came to 249 arbitrary units; with K562 [2], 203 arbitrary units; in the assay on K562 [3] it was 178 arbitrary units; in the assay with K562 [4], 40 arbitrary units.

On to `O=C(NCc1ccc(Cl)cc1)c1cc(=O)c2c(O)cccc2o1`, for which the Rhodamine-123 accumulation in the assay on K562 [1] is 46 arbitrary units; with K562 [2] it was 45 arbitrary units; with K562 [3], 42 arbitrary units; in the assay on K562 [4] it was 50 arbitrary units.

Take `CN1CCN(C(=O)c2cc(=O)c3c(O)cccc3o2)CC1`: the Rhodamine-123 accumulation with K562 [1] amounted to 207 arbitrary units; in the assay with K562 [2], 138 arbitrary units; in the assay with K562 [3], 134 arbitrary units; in the assay with K562 [4], 76 arbitrary units.

On to `CCN1CCN(C(=O)c2cc(=O)c3c(O)cccc3o2)CC1`, for which the Rhodamine-123 accumulation in the assay with K562 [1] was 85 arbitrary units; in the assay with K562 [2], 47 arbitrary units; with K562 [3], 44 arbitrary units; in the assay with K562 [4], 40 arbitrary units.

Consider `O=C(c1cc(=O)c2c(O)cccc2o1)N1CCN(c2ccccc2)CC1`, for which the Rhodamine-123 accumulation in the assay on K562 [1] was determined as 82 arbitrary units; in the assay on K562 [2] it was 57 arbitrary units; in the assay on K562 [3] it was 40 arbitrary units; in the assay with K562 [4], 39 arbitrary units.

As for `CC(=O)N1CCN(C(=O)c2cc(=O)c3c(O)cccc3o2)CC1`, the Rhodamine-123 accumulation with K562 [1] was found to be 38 arbitrary units; with K562 [2], 37 arbitrary units; in the assay on K562 [3], 43 arbitrary units; with K562 [4], 41 arbitrary units.

`O=C(c1cc(=O)c2c(O)cccc2o1)N1CCCCC1`: the Rhodamine-123 accumulation came to 45 arbitrary units in the assay with K562 [1], 44 arbitrary units in the assay with K562 [2], 46 arbitrary units with K562 [3] and 43 arbitrary units with K562 [4].

Take `COc1cc(OC)c2c(=O)c(-c3ccccc3)coc2c1` [5,7-DIMETHOXYISOFLAVONE]: the Rhodamine-123 accumulation with K562 [1] worked out at 49 arbitrary units; with K562 [2], 46 arbitrary units; in the assay with K562 [3], 54 arbitrary units; in the assay with K562 [4], 40 arbitrary units.
